Measured values collected from several papers.
Organism: Enterococcus faecalis
Observed: microbial growth

CC(C)Oc1c(NC(=O)c2ccc(NC(=O)[C@H](CC(N)=O)NC(=O)c3ccc(NC(=O)c4ccc(C#N)cn4)cc3)cc2)ccc(C(=O)Nc2ccc(C(=O)O)cc2)c1O  MIC (ATCC29212): 0.125 µg/mL
CC1(C)S[C@@H]2[C@H](NC(=O)[C@H](N)c3ccccc3)C(=O)N2[C@H]1C(=O)O  MIC (broth dilution; ATCC29212): 2 µg/mL
C/C=C(\C)c1cc(OC(=O)c2c(C)c(Cl)c(O)c(Cl)c2O)c(C)c(O)c1C(=O)O  MIC (broth dilution; ATCC29212): > 64 µg/mL
Cc1ccc(C)n1-c1ccc(-c2nnc(-c3cccc([N+](=O)[O-])c3)[nH]2)cc1  MIC (broth dilution; ATCC14506; 18 h): 31.2 µg/mL
CSc1ccc(-c2nc3ccccc3[nH]2)cc1  MIC (broth dilution; ATCC29212): 64 µg/mL
C/C=C(\C)c1cc(O)c(C)c(OC(=O)c2c(C)cc(O)c(Cl)c2O)c1  MIC (broth dilution; ATCC29212): 8 µg/mL
C/C(=C\c1ccc(O)cc1)C(=O)Nc1ccc(C(=O)N[C@@H](CC(N)=O)C(=O)Nc2ccc(C(=O)Nc3ccc(C(=O)Nc4ccc(C(=O)O)cc4)c(O)c3OC(C)C)cc2)cc1  MIC (ATCC29212): 0.5 µg/mL
Cc1ccc2nc(-c3ccco3)n(Cc3ccccc3)c2c1  MIC (broth dilution; ATCC29212): 128 µg/mL
CN[C@H](CC(C)C)C(=O)N[C@H]1C(=O)N[C@@H](CC(N)=O)C(=O)N[C@H]2C(=O)N[C@H]3C(=O)N[C@H](C(=O)N[C@H](C(=O)O)c4cc(O)cc(O)c4-c4cc3ccc4O)[C@H](O)c3ccc(c(Cl)c3)Oc3cc2cc(c3O[C@@H]2O[C@H](CO)[C@@H](O)[C@H](O)[C@H]2O[C@H]2C[C@](C)(N)[C@H](O)[C@H](C)O2)Oc2ccc(cc2Cl)[C@H]1O  MIC (broth dilution; ATCC29212): 2 µg/mL
Cc1ccc(C)n1-c1ccc(-c2nnc(-c3ccccc3Cl)[nH]2)cc1  MIC (broth dilution; ATCC14506; 18 h): 16 µg/mL
Cc1ccc2nc(-c3ccc([N+](=O)[O-])cc3)n(Cc3ccccc3)c2c1  MIC (broth dilution; ATCC29212): 8 µg/mL
CNC(=O)c1cc(Oc2ccc(NC(=O)Nc3ccc(Cl)c(C(F)(F)F)c3)cc2)ccn1  MIC: > 100 µM
Cc1ccc(C)n1-c1ccc(-c2nnc(-c3ccc(O)cc3)[nH]2)cc1  MIC (broth dilution; ATCC14506; 18 h): 31.2 µg/mL
COc1ccc(-c2nc3ccc(C)cc3[nH]2)cc1OC  MIC (broth dilution; ATCC29212): 128 µg/mL
Cc1ccc(C)n1-c1ccc(-c2nnc(-c3ccccc3[N+](=O)[O-])[nH]2)cc1  MIC (broth dilution; ATCC14506; 18 h): 31.2 µg/mL
CCn1cc(C(=O)O)c(=O)c2cc(F)c(N3CCNCC3)cc21  MIC (broth dilution; NCTC12697): 4 µM
Cc1ccc2nc(-c3ccc(F)cc3)[nH]c2c1  MIC (broth dilution; ATCC29212): 64 µg/mL
CCn1cc(C(=O)O)c(=O)c2cc(F)c(N3CCNCC3)cc21  MIC (broth dilution; ATCC14506; 18 h): < 5 µg/mL
Cc1ccc2nc(-c3c4ccccc4cc4ccccc34)[nH]c2c1  MIC (broth dilution; ATCC29212): 64 µg/mL
Cc1ccc(C)n1-c1ccc(-c2nnc(-c3ccc(N(C)C)cc3)[nH]2)cc1  MIC (broth dilution; ATCC14506; 18 h): 31.2 µg/mL
